Results published in ChEMBL document CHEMBL5316332 (J Med Chem, 2023).
Active and inactive are the calls of the source. No cut-off for these calls is given here.

Experiments:
[1] = biological target: T1, Bone morphogenetic protein receptor type-2 (Homo sapiens, UniProt Q13873); experiment: Inhibition of recombinant C-terminal 6His-tagged human BMPR2 (188 to 517 residues) expressed in Escherichia coli Rosetta assessed as apparent inhibition constant using ATP as substrate incubated for 30 mins by Morrison plot analysis; conditions: read-out: Ki(app)
T1 sequence (Q13873 whole entry): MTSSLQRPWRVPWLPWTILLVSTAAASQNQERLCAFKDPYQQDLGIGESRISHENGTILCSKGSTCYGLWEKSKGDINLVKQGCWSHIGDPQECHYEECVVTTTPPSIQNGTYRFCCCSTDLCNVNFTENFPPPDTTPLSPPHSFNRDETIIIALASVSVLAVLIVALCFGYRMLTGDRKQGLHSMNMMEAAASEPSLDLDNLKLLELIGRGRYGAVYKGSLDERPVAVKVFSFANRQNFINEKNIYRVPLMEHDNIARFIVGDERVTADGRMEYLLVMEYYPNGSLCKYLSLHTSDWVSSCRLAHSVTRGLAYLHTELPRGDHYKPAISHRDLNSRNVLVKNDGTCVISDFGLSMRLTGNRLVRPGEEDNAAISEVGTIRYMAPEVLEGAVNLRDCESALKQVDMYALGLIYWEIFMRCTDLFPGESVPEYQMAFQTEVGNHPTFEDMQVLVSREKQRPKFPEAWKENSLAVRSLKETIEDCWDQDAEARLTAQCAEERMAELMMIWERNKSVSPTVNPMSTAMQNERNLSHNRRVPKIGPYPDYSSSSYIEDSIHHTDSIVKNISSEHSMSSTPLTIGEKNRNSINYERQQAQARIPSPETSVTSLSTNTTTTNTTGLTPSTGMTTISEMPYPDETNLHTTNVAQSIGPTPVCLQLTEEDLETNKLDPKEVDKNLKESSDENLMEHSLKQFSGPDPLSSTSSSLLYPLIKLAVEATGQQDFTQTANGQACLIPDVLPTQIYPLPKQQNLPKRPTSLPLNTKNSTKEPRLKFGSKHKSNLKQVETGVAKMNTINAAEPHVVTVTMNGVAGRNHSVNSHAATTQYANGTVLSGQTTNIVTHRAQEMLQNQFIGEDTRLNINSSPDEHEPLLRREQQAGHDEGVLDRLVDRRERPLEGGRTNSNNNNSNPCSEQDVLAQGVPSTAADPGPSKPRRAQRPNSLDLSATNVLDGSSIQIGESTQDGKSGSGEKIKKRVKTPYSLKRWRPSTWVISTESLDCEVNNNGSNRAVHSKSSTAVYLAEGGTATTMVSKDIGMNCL
Procedure, shortened: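 Purified His-tagged BMPR2 kinase domain with no peptide substrate (intrinsic ATPase). 10 μM ATP, 0.02% Tween-20, kinase buffer, 50 μL, enzyme level optimized for initial-velocity conditions. 30 min at 30 °C. Leftover ATP read by Kinase-Glo luminescence, with no-kinase controls. Kiapp from a modified Morrison equation fitted to normalized fractional activity, assuming no specific inhibition mode.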

[2] = biological target: T1, Bone morphogenetic protein receptor type-2; experiment: Inhibition of recombinant C-terminal 6His-tagged human BMPR2 (188 to 517 residues) expressed in Escherichia coli Rosetta by LanthaScreen TR-FRET assay
Procedure, shortened: (§1)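 Outsourced SelectScreen profiling using a LanthaScreen TR-FRET binding format, in which a tight-binding tracer is displaced from the kinase.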

[3] = biological target: Bone morphogenetic protein receptor type-1A (Homo sapiens, UniProt P36894); experiment: Inhibition of BMPR1A (unknown origin) by LanthaScreen TR-FRET assay; procedure, shortened: as §1
[4] = biological target: T2, Activin receptor type-1B (Homo sapiens) (UniProt P36896); experiment: Inhibition of ACVR1B (unknown origin) by Z'-LYTE assay
T2 sequence (whole entry): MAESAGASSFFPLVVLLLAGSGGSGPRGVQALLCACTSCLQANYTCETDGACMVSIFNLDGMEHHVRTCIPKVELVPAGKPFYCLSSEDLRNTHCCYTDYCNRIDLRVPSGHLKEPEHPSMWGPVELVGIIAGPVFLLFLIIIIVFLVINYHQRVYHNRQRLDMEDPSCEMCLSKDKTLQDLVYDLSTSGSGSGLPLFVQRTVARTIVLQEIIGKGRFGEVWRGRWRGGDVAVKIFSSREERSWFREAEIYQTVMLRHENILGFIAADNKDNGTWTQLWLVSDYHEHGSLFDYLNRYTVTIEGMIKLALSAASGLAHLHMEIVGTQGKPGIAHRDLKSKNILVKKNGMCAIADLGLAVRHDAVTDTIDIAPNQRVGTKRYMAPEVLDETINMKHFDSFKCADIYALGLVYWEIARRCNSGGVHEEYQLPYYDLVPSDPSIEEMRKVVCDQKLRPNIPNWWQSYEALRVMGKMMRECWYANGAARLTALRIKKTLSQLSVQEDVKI
Procedure, shortened: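 Outsourced SelectScreen profiling by Z'-LYTE, a fluorescence coupled-enzyme kinase activity assay based on protease sensitivity of nonphosphorylated versus phosphorylated peptide.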

TGF-beta receptor type-2 = TGF-beta receptor type-2 (Homo sapiens, UniProt P37173); experiment: Inhibition of TGFBR2 (unknown origin) by LanthaScreen TR-FRET assay; procedure, shortened: as §1
Activin receptor type-2B = Activin receptor type-2B (Homo sapiens, UniProt Q13705); experiment: Inhibition of ACVR2B (unknown origin) by LanthaScreen TR-FRET assay; procedure, shortened: as §1
[5] = Metabolic stability in mouse liver microsomes assessed as half life at 2 uM and mesured upto 60 mins in presence of NADPH by UHPLC-MS analysis; type: ADME, Microsome; conditions: microsomes, 1 h, 2 µM
[6] = Inhibition of BMP signalling pathway in BMP2-stimulated human HEK293T cells expressing BRE and luciferase reporter assessed as inhibition of luciferase transactivation by measuring BRE-reporter activity preincubated for 30 mins followed by BMP2 stimulation and measured after 6 hrs by Bright-GLO mediated luciferase assay; type: cell-based; conditions: HEK-293T
Procedure, shortened: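 293T cells stably carrying a BMP-responsive-element luciferase reporter, 2 × 10^4 per well, attached overnight in phenol-red-free DMEM with 2 mM glycine and 2% heat-inactivated FBS. Pretreated 30 min with inhibitor, then 5 ng/mL BMP2 for 6 h. Bright-Glo luminescence read; IC50 by nonlinear regression.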

Activin receptor type-1 = biological target: T3, Activin receptor type-1 (Homo sapiens, UniProt Q04771); experiment: Inhibition of ACVR1 (unknown origin) by LanthaScreen TR-FRET assay; procedure, shortened: as §1
T3 sequence (Q04771 whole entry): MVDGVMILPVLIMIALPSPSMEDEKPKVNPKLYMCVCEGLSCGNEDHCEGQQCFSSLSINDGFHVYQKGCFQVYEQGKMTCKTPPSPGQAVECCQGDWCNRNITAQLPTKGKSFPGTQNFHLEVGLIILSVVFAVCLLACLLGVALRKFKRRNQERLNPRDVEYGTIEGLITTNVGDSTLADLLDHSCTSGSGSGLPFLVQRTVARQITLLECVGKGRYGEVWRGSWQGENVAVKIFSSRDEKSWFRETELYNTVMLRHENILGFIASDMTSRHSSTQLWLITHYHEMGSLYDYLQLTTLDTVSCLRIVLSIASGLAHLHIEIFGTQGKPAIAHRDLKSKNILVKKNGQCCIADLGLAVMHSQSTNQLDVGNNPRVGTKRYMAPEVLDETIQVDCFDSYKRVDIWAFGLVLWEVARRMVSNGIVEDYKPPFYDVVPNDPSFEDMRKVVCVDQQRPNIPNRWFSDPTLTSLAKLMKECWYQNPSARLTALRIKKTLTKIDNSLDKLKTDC

Chain of Activin receptor type-2B (Q13705 whole entry): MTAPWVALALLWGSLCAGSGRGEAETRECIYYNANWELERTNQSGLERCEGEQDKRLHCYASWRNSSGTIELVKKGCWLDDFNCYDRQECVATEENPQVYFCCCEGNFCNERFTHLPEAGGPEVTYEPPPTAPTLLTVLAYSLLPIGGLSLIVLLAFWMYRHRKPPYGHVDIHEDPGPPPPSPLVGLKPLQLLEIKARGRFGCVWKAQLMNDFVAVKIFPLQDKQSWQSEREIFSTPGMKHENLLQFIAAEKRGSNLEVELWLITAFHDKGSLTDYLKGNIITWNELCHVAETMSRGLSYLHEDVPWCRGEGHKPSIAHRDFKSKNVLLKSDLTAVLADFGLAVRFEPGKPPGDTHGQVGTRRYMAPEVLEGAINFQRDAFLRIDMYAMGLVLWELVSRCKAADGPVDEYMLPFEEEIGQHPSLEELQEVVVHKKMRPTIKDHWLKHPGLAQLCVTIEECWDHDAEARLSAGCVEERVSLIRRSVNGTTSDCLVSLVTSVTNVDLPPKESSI
Chain of TGF-beta receptor type-2 (P37173 whole entry): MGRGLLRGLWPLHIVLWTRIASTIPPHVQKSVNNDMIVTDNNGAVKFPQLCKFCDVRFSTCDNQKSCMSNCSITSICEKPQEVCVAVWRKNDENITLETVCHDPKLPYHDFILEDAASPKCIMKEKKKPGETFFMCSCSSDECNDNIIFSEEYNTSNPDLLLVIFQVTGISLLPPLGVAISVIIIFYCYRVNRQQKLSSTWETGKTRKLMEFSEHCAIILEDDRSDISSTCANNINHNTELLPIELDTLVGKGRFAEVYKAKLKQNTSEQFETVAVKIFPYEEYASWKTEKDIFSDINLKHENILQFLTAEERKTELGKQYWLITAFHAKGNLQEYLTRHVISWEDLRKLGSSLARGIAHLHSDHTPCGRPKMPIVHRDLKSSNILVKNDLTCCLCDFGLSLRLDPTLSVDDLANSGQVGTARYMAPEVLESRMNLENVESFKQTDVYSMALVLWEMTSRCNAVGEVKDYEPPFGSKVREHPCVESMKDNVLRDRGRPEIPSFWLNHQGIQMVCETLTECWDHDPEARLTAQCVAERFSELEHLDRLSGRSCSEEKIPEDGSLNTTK
Chain of Bone morphogenetic protein receptor type-1A (P36894 whole entry): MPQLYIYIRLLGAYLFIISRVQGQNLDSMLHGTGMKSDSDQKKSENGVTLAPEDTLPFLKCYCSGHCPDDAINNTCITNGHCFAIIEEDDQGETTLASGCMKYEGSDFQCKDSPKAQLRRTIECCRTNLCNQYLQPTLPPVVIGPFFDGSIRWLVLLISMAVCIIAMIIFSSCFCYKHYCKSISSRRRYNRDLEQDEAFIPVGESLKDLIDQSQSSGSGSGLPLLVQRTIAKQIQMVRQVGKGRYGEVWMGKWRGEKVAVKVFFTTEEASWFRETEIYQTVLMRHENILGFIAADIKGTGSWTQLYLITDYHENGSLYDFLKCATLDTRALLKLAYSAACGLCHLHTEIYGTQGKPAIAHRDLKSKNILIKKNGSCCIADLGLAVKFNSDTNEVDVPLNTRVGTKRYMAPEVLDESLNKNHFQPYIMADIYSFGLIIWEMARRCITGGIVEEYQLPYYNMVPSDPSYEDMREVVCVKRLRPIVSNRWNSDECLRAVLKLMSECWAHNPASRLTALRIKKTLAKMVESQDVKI

Row | SMILES | Ki [1] [nM] | IC50 [2] [nM] | inhibition [3] | inhibition [4] | inhibition (TGF-beta receptor type-2) | inhibition (Activin receptor type-2B) | t1/2 [5] [min] | IC50 [6] [nM] | IC50 (Activin receptor type-1) [nM] | IC50 [3] [nM]
1 | COc1cnc(Nc2cccc(S(N)(=O)=O)c2)nc1N1CCN(c2ccccc2)C(=O)C1 | 7 | 2.8 | inactive | inactive | inactive | inactive | 40 | 6920 | – | –
2 | CNC(=O)CCc1ccc(C(=O)NCc2cccc(N3CCN(c4nc(Nc5cccc(S(N)(=O)=O)c5)ncc4OC)CC3)c2)cc1 | 20.6 | 1.6 | inactive | inactive | inactive | inactive | 7 | 4870 | > 1000 | –
3 | CNC(=O)[C@@H]1CC[C@@H](n2c(-c3ccc4cnccc4c3)nc3ccc(C(=O)NCc4cccc(C(N)=O)c4)cc32)C1 | 6.2 | 1.8 | – | inactive | inactive | inactive | – | 24100 | 251 | > 1000
4 | NC(=O)c1cccc(CNC(=O)c2ccc3nc(-c4ccc5cnccc5c4)n(C4CCCC4)c3c2)c1 | 8 | 1.2 | – | inactive | inactive | inactive | 45 | 6190 | 124 | > 1000
